From ChEMBL document CHEMBL1128708, “Synthesis of alkyl chain-modified ether lipids and evaluation of their in vitro cytotoxicity” (J Med Chem, 1995) come the findings set out here.

A value given as a limit tells only on which side of the number the result lay.

Series [1] deals with HL-60. Briefly: Cytotoxicity measured in HL-60 leukemic cells after a 24 hr incubation period. Format: functional, cell-based, Homo sapiens. Put shortly:
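HL-60 cells kept in RPMI-1640 with 5% heat-inactivated FCS, penicillin/streptomycin and 2 mM L-glutamine, >90% viable before use. 10^6 cells/mL exposed 24 h to 2.5–160 μM (twofold steps). Viability by trypan blue exclusion, as % viable cells versus total control cells. IC50 taken as the concentration giving 50% mortality. Two experiments in triplicate; compounds with IC50 >30 μM tested once.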

Series [2] is filed under the species Rattus norvegicus. Briefly: Maximal non-erythrolytic concentration(MNEC) was measured in erythrocytes from rat citreated blood. The series is classed as functional. Put shortly: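 Rat citrated-blood erythrocytes washed in HBSS and mixed 9:1 with test solution for 30 min at 37 °C. Lysis read spectrophotometrically at 546 nm. Value reported as the maximal concentration (μM) causing no erythrolysis.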

Series [3] relates to A-431. Description: Antiproliferative activity of compound was measured on human tumor cell line A431. The series is classed as functional, cell-based. Put shortly:
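Adherent cells trypsinized and seeded at 5000 cells/cm2, grown in RPMI-1640 with 10% heat-inactivated FCS and 2 mM L-glutamine. After 24 h, graded concentrations dissolved in complete medium were added for 48 h (final EtOH ≤0.2%). Cells fixed with 10% TCA and stained with 0.4% SRB in 1% acetic acid. Dye solubilized in 10 mM Tris pH 10.4 and read at 550 nm, background-corrected. IC50 from dose–response curves; two to five experiments, eight replicates each.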

Series [4] can be described thus: Partition coefficient (logP). Format: physicochemical. The conditions noted are these: octanol/water. In outline: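 Calculated rather than measured, for the C-1 chain including the ether O atom, by the Viswanadhan atom-based method.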
Series [5] deals with K562. Description: Antiproliferative activity of compound was measured on human tumor cell line K-562. Format: functional, cell-based. In outline:
(§1)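 Suspension cells at 1 × 10^6 cells/mL in RPMI-1640 with 10% heat-inactivated FCS and 2 mM L-glutamine, 37 °C, 5% CO2. Incubated 120 h with graded ether lipid concentrations (final EtOH ≤0.2%), then counted electronically. IC50 from dose–response curves; two experiments in duplicate, average ± SD.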

Series [6] has as its system HL-60. Description: Antiproliferative activity of compound was measured on human tumor cell line HL-60. Format: functional, cell-based. In outline:
as §1

A word on the IC50: it is the concentration that inhibits the measured activity by half. Higher therefore signals weaker potency. As for `CCCCCCCCCCCC(=O)CCCCCCOCC(COCCCCC[N+](C)(C)C)OC.[Br-]` (stereo unspecified), the 50% inhibitory concentration (IC50) in series [1] (Homo sapiens, HL-60, 24 h) came out at 4.2 µM. The MNEC in series [2] was found to be 5 µM.
A word on the logP: it is the decadic logarithm of the partition coefficient of the neutral form, usually between octanol and water. As for `CCCCCCC(=O)CCCCCCCCCCCOCC(COP(=O)([O-])OCC[N+](C)(C)C)OC` (stereo unspecified), the IC50 in series [3] (Homo sapiens, A-431) turned out to be 40.6 µM; in series [1] (Homo sapiens, HL-60, 24 h), 45 µM; in series [5] (Homo sapiens, K562), 84.5 µM; in series [6] (Homo sapiens, HL-60), 12.3 µM. Also, the log partition coefficient (logP) in series [4] (read-out: logP) amounted to 5.92. Also, in series [2], the MNEC came to 50 µM.
As for `CCCCCCCCCCCCCCCCCCOCC(COCCCCC[N+](C)(C)C)OC.[Br-]` (stereo unspecified), the half-inhibitory concentration (IC50) in series [1] (Homo sapiens, HL-60, 24 h) turned out to be 8 µM. Also, the MNEC in series [2] came to 5 µM.
Consider `CCCCCCCCCCCCCCC(=O)CCCOCC(COP(=O)([O-])OCC[N+](C)(C)C)OC` (stereo unspecified), for which the IC50 turned out to be 13.5 µM in series [3] (Homo sapiens, A-431); 4.1 µM in series [1] (Homo sapiens, HL-60, 24 h); 10.5 µM in series [5] (Homo sapiens, K562); 1.1 µM in series [6] (Homo sapiens, HL-60). Further, the logP in series [4] (read-out: logP) turned out to be 5.92. The same compound came in with an MNEC in series [2] of 10 µM.
As to `COC(COCCCCCCCCCCCCCCCCc1ccccc1)COP(=O)([O-])OCC[N+](C)(C)C` (stereo unspecified), the logP in series [4] (read-out: logP) was determined as 7.59. Moreover, inhibition in series [1] (Homo sapiens, HL-60, 24 h) was half-maximal at 13.2 µM (IC50). Moreover, in series [2], the MNEC is 10 µM.
Consider `CCCCCCC(O)CCCCCCCCCCCOCC(COCCCCC[N+](C)(C)C)OC.[Br-]` (stereo unspecified), for which, in series [1] (Homo sapiens, HL-60, 24 h), half-maximal inhibition (IC50) was put at 25.6 µM. This compound also came in with an MNEC in series [2] of 50 µM.
Regarding `CCCCCCCCC(CCCCCCOCC(COP(=O)([O-])OCC[N+](C)(C)C)OC)c1ccccc1` (stereo unspecified), in series [4] (read-out: logP), the logP worked out at 7.13. Moreover, the half-inhibitory concentration (IC50) in series [1] (Homo sapiens, HL-60, 24 h) is 30.7 µM. Besides, the MNEC in series [2] amounted to 5 µM.
For `COC(COCCCCCCCCCCC(O)c1ccccc1)COP(=O)([O-])OCC[N+](C)(C)C` (stereo unspecified), in that order: 4.7, above 160 µM and above 200 µM.
Take `COC(COCCCCCCCCCCC(=O)c1ccccc1)COP(=O)([O-])OCC[N+](C)(C)C` (stereo unspecified): the logP in series [4] (read-out: logP) worked out at 4.29. The IC50 in series [1] (Homo sapiens, HL-60, 24 h) was above 160 µM. For the same compound, the MNEC in series [2] was above 200 µM.
In turn, `CCCCCCCCCCCC(CCCCCC)CCCCCCOCC(COP(=O)([O-])OCC[N+](C)(C)C)OC` (stereo unspecified) registered a log partition coefficient (logP) in series [4] of 9.08. The compound further displayed an IC50 in series [1] (Homo sapiens, HL-60, 24 h) of 50 µM. In addition, in series [2], the MNEC is above 200 µM.
On to `CCCCCCCCCCCC(=O)CCCCCCOCC(COP(=O)(O)OC[C@@H](N)C(=O)O)OC` (stereo partly specified), for which, in series [1] (Homo sapiens, HL-60, 24 h), the IC50 was above 160 µM. In series [2], this compound registered an MNEC above 200 µM.
For `CCCCCCC(=O)CCCCCCCCCCCOCC(COP(=O)(O)OC[C@@H](N)C(=O)O)OC` (stereo partly specified), in that order: 30 µM and above 200 µM.
As for `CCCCC(CCCC)CCCCCCOCC(COP(=O)([O-])OCC[N+](C)(C)C)OC` (stereo unspecified), in series [4] (read-out: logP), the logP came out at 5.51. 54 µM corresponded to half-maximal inhibition in series [1] (Homo sapiens, HL-60, 24 h) (IC50). The compound further returned an MNEC in series [2] of 20 µM.
On to `CCCCCCCCCCCCCCCCCCOCC(COP(=O)([O-])OCC[N+](C)(C)C)OC` (stereo unspecified) [EDELFOSINE], for which the IC50 is 13.5 µM in series [3] (Homo sapiens, A-431); 6.1 µM in series [1] (Homo sapiens, HL-60, 24 h); 6.1 µM in series [5] (Homo sapiens, K562); 1 µM in series [6] (Homo sapiens, HL-60). In addition, the lipophilicity (logP) in series [4] (read-out: logP) is 6.77. The compound further came in with an MNEC in series [2] of 2 µM.
Regarding `CCCCCCCCCCCCCCCCCCOCC(COP(=O)(O)OC[C@@H](N)C(=O)O)OC` (stereo partly specified), in series [1] (Homo sapiens, HL-60, 24 h), inhibition was half-maximal at 25.2 µM (IC50). The same compound registered an MNEC in series [2] above 200 µM.
Take `CCCCCCCCC(CCCCCCCC)CCCCCCOCC(COP(=O)([O-])OCC[N+](C)(C)C)OC` (stereo unspecified): the logP in series [4] (read-out: logP) was 8.68. Further, it took 52 µM to reach half-maximal inhibition in series [1] (Homo sapiens, HL-60, 24 h) (IC50). The compound also came in with an MNEC in series [2] above 200 µM.
`CCCCCCC(CCCCCC)CCCCCCCCCCCOCC(COP(=O)([O-])OCC[N+](C)(C)C)OC` (stereo unspecified) had a logP in series [4] of 9.08. The compound further displayed an IC50 in series [1] (Homo sapiens, HL-60, 24 h) of 46 µM. Further, the MNEC in series [2] was above 200 µM.
For the compound `CCCCCCCCCCCC(C)CCCCCCOCC(COP(=O)([O-])OCC[N+](C)(C)C)OC` (stereo unspecified), the log partition coefficient (logP) in series [4] (read-out: logP) turned out to be 7.1. Besides, in series [1] (Homo sapiens, HL-60, 24 h), the IC50 was found to be 8.9 µM. Further, in series [2], the MNEC was determined as 5 µM.
With `CCCCCCCCCCCC(=O)CCCCCCOCC(COP(=O)([O-])OCC[N+](C)(C)C)OC` (stereo unspecified), the IC50 in series [3] (Homo sapiens, A-431) was found to be 21.1 µM; in series [1] (Homo sapiens, HL-60, 24 h), 9.1 µM; in series [5] (Homo sapiens, K562), 41.4 µM; in series [6] (Homo sapiens, HL-60) it was 3 µM. Also, the logP in series [4] (read-out: logP) stood at 5.92. Moreover, the MNEC in series [2] was 20 µM.
`CCCCCCCCCCCCCCCCOP(=O)([O-])OCC[N+](C)(C)C` [MILTEFOSINE] displayed an IC50 in series [1] (Homo sapiens, HL-60, 24 h) of 20.4 µM. In addition, the MNEC in series [2] was 2 µM.
For the compound `CCCCCCCCCCCCCCCCC(=O)COCC(COP(=O)([O-])OCC[N+](C)(C)C)OC` (stereo unspecified), the half-inhibitory concentration (IC50) in series [3] (Homo sapiens, A-431) was 14.2 µM; in series [1] (Homo sapiens, HL-60, 24 h), 3.5 µM; in series [5] (Homo sapiens, K562) it was 9 µM; in series [6] (Homo sapiens, HL-60) it was 1.3 µM. Also, in series [4] (read-out: logP), the lipophilicity (logP) was found to be 6.29. The same compound showed an MNEC in series [2] of 5 µM.
Consider `CCCCCCCCCCCC(=O)CCCCCCOC[C@@H](COP(=O)([O-])OCC[N+](C)(C)C)OC`, for which the IC50 in series [3] (Homo sapiens, A-431) came out at 19.7 µM; in series [3] (a-431), 21.8 µM; in series [1] (Homo sapiens, HL-60, 24 h), 5.9 µM; in series [1] (hl-60), 11.3 µM; in series [5] (Homo sapiens, K562), 40.2 µM; in series [5] (k562) it was 39.2 µM. For the same compound, the IC50 in series [6] (Homo sapiens, HL-60) turned out to be 4.4 µM; in series [6] (hl-60), 3 µM. In series [4] (read-out: logP), the logP was 5.92. Besides, the MNEC in series [2] was 20 µM.
